Source: ChEMBL document CHEMBL3632461 (J Med Chem, 2015)
The source made the active and inactive calls. The calls are words filed in the database; no cut-off is given here.

How the values were obtained:
[1] = target: T1, Thyroid peroxidase (Homo sapiens) (UniProt P07202); experiment: Inhibition of TPO (unknown origin) using Amplex Red as substrate assessed as formation of resorufin by measuring ratio of Kinact to Ki measured every 20 secs by spectrophotometric analysis
T1 sequence (whole entry): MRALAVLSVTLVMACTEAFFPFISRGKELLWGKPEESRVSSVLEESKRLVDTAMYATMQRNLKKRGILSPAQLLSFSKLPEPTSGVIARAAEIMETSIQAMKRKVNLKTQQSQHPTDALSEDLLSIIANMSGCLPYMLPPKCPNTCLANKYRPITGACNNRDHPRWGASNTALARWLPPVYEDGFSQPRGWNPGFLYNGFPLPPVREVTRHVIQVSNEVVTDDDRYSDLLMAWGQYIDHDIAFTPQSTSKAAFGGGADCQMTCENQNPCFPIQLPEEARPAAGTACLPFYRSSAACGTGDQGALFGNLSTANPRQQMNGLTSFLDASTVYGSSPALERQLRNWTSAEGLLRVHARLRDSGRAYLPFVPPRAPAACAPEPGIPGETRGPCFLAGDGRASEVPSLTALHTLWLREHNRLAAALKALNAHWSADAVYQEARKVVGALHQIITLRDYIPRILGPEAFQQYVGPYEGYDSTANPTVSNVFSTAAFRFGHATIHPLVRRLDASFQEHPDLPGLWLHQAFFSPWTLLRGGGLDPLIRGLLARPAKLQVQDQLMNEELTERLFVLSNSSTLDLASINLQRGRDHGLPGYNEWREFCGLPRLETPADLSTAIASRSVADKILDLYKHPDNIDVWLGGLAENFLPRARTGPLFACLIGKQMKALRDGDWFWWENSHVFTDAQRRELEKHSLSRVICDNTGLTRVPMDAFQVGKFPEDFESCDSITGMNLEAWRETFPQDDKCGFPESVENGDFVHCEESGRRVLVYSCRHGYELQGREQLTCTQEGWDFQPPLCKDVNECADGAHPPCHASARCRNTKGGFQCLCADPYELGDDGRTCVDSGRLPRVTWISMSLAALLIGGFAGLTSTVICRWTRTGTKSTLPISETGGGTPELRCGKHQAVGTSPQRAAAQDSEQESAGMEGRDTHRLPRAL
Method in brief: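 Amplex Red oxidation to resorufin in 50 mM sodium phosphate pH 7.4, 150 mM NaCl, 1 mM DTPA, 2 μM H2O2, 30 μM Amplex Red, 2% DMSO. Reaction started by adding TPO. Background rate measured with bovine catalase added and subtracted. Fluorescence (ex 530/em 580) read every 20 s at room temperature. kinact/KI taken from initial rates over the first 300 s. Geometric mean of at least two experiments.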

[2] = Lipophilicity, log D of the compound at pH 7.4 by shake-flask method; assay type: physicochemical; details: buffer
[3] = target: T2, Myeloperoxidase (Homo sapiens) (UniProt P05164); experiment: Inhibition of peroxidase activity of MPO isolated from human polynuclear leukocytes using Amplex Red as substrate assessed as formation of resorufin by measuring ratio of Kinact to Ki measured every 20 secs by spectrophotometric analysis
T2 sequence (whole entry): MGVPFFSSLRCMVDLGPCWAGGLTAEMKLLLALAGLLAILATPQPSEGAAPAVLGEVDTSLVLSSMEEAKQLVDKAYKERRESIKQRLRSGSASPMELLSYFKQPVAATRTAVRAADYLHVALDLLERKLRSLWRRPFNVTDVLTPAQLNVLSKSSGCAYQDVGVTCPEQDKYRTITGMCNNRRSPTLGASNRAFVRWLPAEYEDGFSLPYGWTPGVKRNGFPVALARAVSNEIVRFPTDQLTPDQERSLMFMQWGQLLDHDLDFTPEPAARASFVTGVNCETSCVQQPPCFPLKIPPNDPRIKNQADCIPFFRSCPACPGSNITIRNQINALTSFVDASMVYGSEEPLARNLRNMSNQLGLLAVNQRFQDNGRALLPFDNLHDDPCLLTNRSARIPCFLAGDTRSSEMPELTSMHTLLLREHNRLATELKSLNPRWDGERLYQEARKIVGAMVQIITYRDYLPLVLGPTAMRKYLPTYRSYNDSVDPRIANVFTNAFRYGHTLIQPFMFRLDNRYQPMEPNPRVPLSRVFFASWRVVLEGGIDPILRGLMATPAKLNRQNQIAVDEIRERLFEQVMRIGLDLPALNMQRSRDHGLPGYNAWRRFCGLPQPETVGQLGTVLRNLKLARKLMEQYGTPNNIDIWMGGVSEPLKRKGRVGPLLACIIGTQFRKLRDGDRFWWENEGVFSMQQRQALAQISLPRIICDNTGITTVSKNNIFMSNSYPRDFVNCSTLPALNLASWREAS
Method in brief: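 Enzyme purified from human polynuclear leukocytes. Buffer: 50 mM sodium phosphate pH 7.4, 150 mM NaCl, 1 mM DTPA, 2 μM H2O2, 30 μM Amplex Red, inhibitor or DMSO. Resorufin fluorescence (ex 530/em 580) read every 20 s at room temperature. Progress curves fitted for kobs at each concentration. kinact/KI derived from the kobs versus [I] fit or slope. Geometric mean of at least two experiments.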

Myeloperoxidase [4] = target: T3, Myeloperoxidase (Homo sapiens, UniProt P05164); experiment: Irreversible inhibition of MPO in LPS-stimulated human whole blood after 4 hrs by Amplex Red/H2O2-based fluorescence plate reader analysis
T3 sequence (P05164 whole entry): T2 sequence (whole entry)
Method in brief: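 Heparinized whole blood from healthy human volunteers, stimulated with bacterial LPS and incubated with compound for 4 h. MPO captured on anti-MPO antibody plates and washed; residual activity measured with Amplex Red and H₂O₂. IC₅₀ reported as geometric mean [90% CI].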

[5] = Drug level in sodium phosphate buffer treated with 10 uM PTU after 60 mins by LC-MS/MS analysis in presence of human MPO/H2O2/Cl-; assay type: physicochemical; details: 1 h
[6] = Retention time of the compound by LC-MS/MS analysis in presence of human MPO/H2O2/Cl-/excess GSH; assay type: physicochemical
Myeloperoxidase [7] = target: T3, Myeloperoxidase; experiment: Inhibition of peroxidase activity of MPO isolated from human polynuclear leukocytes using Amplex Red as substrate assessed as formation of resorufin after 300 secs by spectrophotometric analysis
[8] = target: T2, Myeloperoxidase (Homo sapiens); details: 0.47 to 30 uM
[9] = target: T2, Myeloperoxidase (Homo sapiens); details: 24 uM
[10] = target: T2, Myeloperoxidase (Homo sapiens); details: 24 uM; remark: listed apart in the source
[11] = Retention time of the compound in sodium phosphate buffer at 10 uM after 60 mins by LC-MS/MS analysis in presence of H2O2; assay type: physicochemical; details: 1 h
[12] = Apparent permeability across RRCK cells; assay type: ADME, cell-based, Canis lupus familiaris, MDCKII-LE; details: dog, MDCK
Method in brief: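 Passive permeability measured in Ralph−Russ canine kidney (RRCK) cells, a low-transporter line isolated from Madin−Darby canine kidney cells; reported as P_app (10⁻⁶ cm/s).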

[13] = Fraction unbound in human plasma by equilibrium dialysis method; assay type: ADME, cell-free
Method in brief: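 Fraction unbound in human plasma measured by equilibrium dialysis; mean of three individual determinations.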

Liver microsome = experiment: Intrinsic apparent clearance in human liver microsomes; assay type: ADME
Method in brief: (§1)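 Stability incubations in NADPH-supplemented human liver microsomes or cryopreserved human hepatocytes. Total apparent intrinsic clearance scaled from the in vitro half-life; microsomes reported per mg protein, hepatocytes per 10⁶ cells.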

Hepatocyte = experiment: Intrinsic apparent clearance in human hepatocytes assessed per 10^6 cells; assay type: ADME, cell-based; method in brief: as §1
[14] = Plasma clearance in Wistar rat at 1 mg/kg, iv and 3 or 5 mg/kg, po; assay type: ADME, organism-based
Method in brief: (§2)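 Male CD-1 mice (25−35 g), cannulated Wistar-Han rats (250 g), beagle dogs (12 kg) and cynomolgus monkeys (7 kg), fasted overnight and fed 1.0 or 2.0 h after dosing. iv 1 mg/kg in saline or 12% sulfobutyl ether β-cyclodextrin; po 3 or 5 mg/kg in 0.5% methylcellulose. Parameters calculated from plasma concentration−time data; mean ± SD for n = 3, individual values for n = 2.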

[15] = Plasma clearance in Beagle dog at 1 mg/kg, iv and 3 or 5 mg/kg, po; assay type: ADME, organism-based, Canis lupus familiaris; method in brief: as §2
[16] = Volume of distribution at steady state in Wistar rat at 1 mg/kg, iv and 3 or 5 mg/kg, po; assay type: ADME, organism-based; details: in vivo, read-out: Vdss
Method in brief: (§3)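 Male mice, rats, dogs and cynomolgus monkeys, fasted overnight, fed after dosing. Intravenous dose 1 mg/kg in saline or 12% sulfobutyl ether β-cyclodextrin; oral arm 3 or 5 mg/kg in 0.5% methylcellulose. Steady-state volume derived from plasma concentration−time data; mean ± SD for n = 3, individual values for n = 2.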

[17] = Volume of distribution at steady state in Beagle dog at 1 mg/kg, iv and 3 or 5 mg/kg, po; assay type: ADME, organism-based, Canis lupus familiaris; details: in vivo, read-out: Vdss; method in brief: as §3
[18] = Elimination half life in Wistar rat at 1 mg/kg, iv and 3 or 5 mg/kg, po; assay type: ADME, organism-based; details: in vivo, read-out: beta t1/2 (converted); method in brief: as §2
[19] = Elimination half life in Beagle dog at 1 mg/kg, iv and 3 or 5 mg/kg, po; assay type: ADME, organism-based, Canis lupus familiaris; details: in vivo, read-out: beta t1/2 (converted); method in brief: as §2
[20] = Tmax in Wistar rat at 3 or 5 mg/kg, po; assay type: ADME, organism-based; details: in vivo
Method in brief: (§4)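 Male animals (CD-1 mice 25−35 g, cannulated Wistar-Han rats 250 g, beagle dogs 12 kg, cynomolgus monkeys 7 kg), fasted overnight and fed 1.0 or 2.0 h after dosing, water ad libitum. Oral dose 3 or 5 mg/kg in 0.5% methylcellulose. Parameters calculated from plasma concentration−time data; mean ± SD for n = 3, individual values for n = 2.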

[21] = Tmax in Beagle dog at 3 or 5 mg/kg, po; assay type: ADME, organism-based, Canis lupus familiaris; details: in vivo; method in brief: as §4
[22] = Oral bioavailability in Wistar rat at 3 or 5 mg/kg; assay type: ADME, organism-based; details: in vivo
Method in brief: (§5)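 Male CD-1 mice, Wistar-Han rats, beagle dogs and cynomolgus monkeys, fasted overnight and fed after dosing. Given po at 3 or 5 mg/kg in 0.5% methylcellulose, with an iv reference dose of 1 mg/kg. Bioavailability derived from plasma concentration−time data; mean ± SD (n = 3) or individual values (n = 2).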

[23] = Oral bioavailability in Beagle dog at 3 or 5 mg/kg; assay type: ADME, organism-based, Canis lupus familiaris; details: in vivo; method in brief: as §5
[24] = target: T2, Myeloperoxidase (Homo sapiens); experiment: (§6) Inhibition of peroxidase activity of MPO isolated from human polynuclear leukocytes using Amplex Red as substrate assessed as formation of resorufin measured every 20 secs by spectrophotometric analysis
Myeloperoxidase [25] = target: T3, Myeloperoxidase; experiment: as §6

Q: Which log(ratio) [1] does the source give for COc1ccccc1-c1cc(=O)[nH]c(=S)[nH]1 here?
A: 2.86

Q: And the logD [2]?
A: 1.3

Q: What about the log(ratio) [3] of the same molecule?
A: 3.36

Q: And the IC50 (Myeloperoxidase [4])?
A: 6.2 µM

Q: For CCCc1cc(=O)nc(SSc2nc(=O)cc(CCC)[nH]2)[nH]1, which Drug metabolism [5] is on record?
A: metabolite_detected

Q: Which Retention_time [6] does the source give for COc1ccc(-c2cc(=O)nc(SC[C@H](NC(=O)CC[C@H](N)C(=O)O)C(=O)NCC(=O)O)n2CCOC(C)C)c(OC)c1 here?
A: 15.7 min

Q: Which IC50 (Myeloperoxidase [7]) does the source give for CCCc1cc(=O)[nH]c(=S)[nH]1 [PROPYLTHIOURACIL] here?
A: 2810 nM

Q: What about the IC50 (Myeloperoxidase [4]) of the same molecule?
A: 5.7 µM

Q: What about the inhibition [8] of the same molecule?
A: tde

Q: What about the inhibition [9] of the same molecule?
A: Active

Q: What about the inhibition [10] of the same molecule?
A: inactive

Q: For COc1ccc(-c2cc(=O)nc3n2CCO3)c(OC)c1, which Retention_time [11] is on record?
A: 14.99 min

Q: Which Drug metabolism [5] does the source give for CCCc1cc(=O)nc(S(=O)O)[nH]1 here?
A: metabolite_detected

Q: Which log(ratio) [1] does the source give for COc1ccc(-c2cc(=O)[nH]c(=S)n2CC(=O)NCCN)c(OC)c1 here?
A: < 0.5

Q: And the logD [2]?
A: -1.4

Q: What about the log(ratio) [3] of the same molecule?
A: 4.03

Q: And the Papp [12]?
A: 1.5 ×10⁻⁶ cm/s

Q: And the fraction unbound [13]?
A: 0.9

Q: And the CLH(app) (Liver microsome)?
A: < 8 µL/min/mg

Q: And the “CLH(app)” value (Hepatocyte)?
A: < 6 µL/min

Q: What about the clearance [14] of the same molecule?
A: 38.6 mL/min/kg

Q: What about the clearance [15] of the same molecule?
A: 4.1 mL/min/kg

Q: What about the Vd [16] of the same molecule?
A: 0.59 L/kg

Q: What about the Vd [17] of the same molecule?
A: 0.86 L/kg

Q: And the half-life [18]?
A: 48.6 min

Q: And the half-life [19]?
A: 155 min

Q: What about the Tmax [20] of the same molecule?
A: 45 min

Q: What about the Tmax [21] of the same molecule?
A: 1 h

Q: What about the bioavailability [22] of the same molecule?
A: 3%

Q: What about the bioavailability [23] of the same molecule?
A: 8%

Q: With COc1ccc(-c2cc(=O)[nH]c(=S)n2CCOC(C)C)c(OC)c1 as the molecule, how does the log(ratio) [1] read?
A: < 0.5

Q: What about the logD [2] of the same molecule?
A: 2.6

Q: What about the pKinact [24] of the same molecule?
A: 2.43

Q: And the Ki (Myeloperoxidase [25])?
A: 501 nM

Q: And the log(ratio) [3]?
A: 3.87

Q: And the IC50 (Myeloperoxidase [4])?
A: 11 µM

Q: And the Retention_time [6]?
A: 25.4 min

Q: What about the Papp [12] of the same molecule?
A: 26 ×10⁻⁶ cm/s

Q: What about the CLH(app) (Liver microsome) of the same molecule?
A: 11 µL/min/mg

Q: With CCCc1cc(=O)nc(S(=O)(=O)O)[nH]1 as the molecule, how does the Drug metabolism [5] read?
A: metabolite_detected
